Experiment [1] concerns the target T1, Polyunsaturated fatty acid 5-lipoxygenase (Rattus norvegicus, UniProt P12527).
T1 sequence (P12527 whole entry): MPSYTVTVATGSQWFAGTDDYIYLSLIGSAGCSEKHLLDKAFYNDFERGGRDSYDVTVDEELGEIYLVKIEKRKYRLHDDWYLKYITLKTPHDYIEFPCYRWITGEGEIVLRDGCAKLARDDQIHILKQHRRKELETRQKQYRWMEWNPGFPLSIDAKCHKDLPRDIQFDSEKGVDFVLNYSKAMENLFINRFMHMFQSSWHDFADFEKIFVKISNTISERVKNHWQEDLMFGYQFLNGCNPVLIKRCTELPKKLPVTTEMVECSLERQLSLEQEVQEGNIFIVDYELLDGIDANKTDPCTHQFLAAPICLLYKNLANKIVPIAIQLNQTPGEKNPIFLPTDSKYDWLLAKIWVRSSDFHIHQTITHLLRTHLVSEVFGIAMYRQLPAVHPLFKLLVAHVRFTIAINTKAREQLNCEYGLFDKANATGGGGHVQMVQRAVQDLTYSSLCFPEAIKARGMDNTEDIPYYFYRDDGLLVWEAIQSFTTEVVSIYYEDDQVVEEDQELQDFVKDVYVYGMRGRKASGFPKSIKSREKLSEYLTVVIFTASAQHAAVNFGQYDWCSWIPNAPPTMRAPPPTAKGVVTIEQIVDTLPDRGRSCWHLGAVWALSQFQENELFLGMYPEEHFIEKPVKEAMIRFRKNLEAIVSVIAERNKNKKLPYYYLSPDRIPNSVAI
The experiment can be described thus: In vitro inhibitory activity against 5-lipoxygenase from rat basophilic leukemia cells.

Experiment [2] has as its target T2, Polyunsaturated fatty acid 5-lipoxygenase (Rattus norvegicus) (UniProt P12527).
T2 sequence (whole entry): T1 sequence (P12527 whole entry)
The experiment can be described thus: In vitro inhibitory activity against 5-Lipoxygenase from rat basophilic leukemia cells at 30 uM concentration. Summed up:
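20000g supernatant of homogenized RBL-1 cells (7.5×10^6 cell equivalents/mL) preincubated 20 min at 37 °C with inhibitor or vehicle (2% Me₂SO) in pH 6.8 BES/PIPES buffer with EDTA, NaCl, 0.7 mM CaCl₂. Reaction started with 66 μM [¹⁴C]arachidonic acid. [¹⁴C]-5-HETE counted by liquid scintillation, corrected for [³H]-5-HETE recovery. Inhibition = % reduction vs control.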

In experiment [1], `CCCCC/C=C\C/C=C\C/C=C\C=C\C(O)CCCC(=O)NO` (centres undefined) showed a half-maximal inhibitory concentration (IC50) of 2.1 µM.
Still for that read-out and setting: the value for `CCCCC/C=C\C/C=C\C/C=C\C=C\C(CCCS)CCCC(=O)O` (centres undefined) was 36 µM; that for `CCCCC/C=C\C/C=C\C/C=C\C=C\C(CCCC(=O)O)CC(=O)O` (centres undefined) was 96 µM; that for `CCCCC/C=C\C/C=C\C/C=C\C=C\C(S)CCCC(=O)O` (centres undefined) was 7.6 µM.
For `CCCCC/C=C\C/C=C\C/C=C\C=C\C(CCCO)CCCC(=O)O` (centres undefined), in experiment [1], 97 µM corresponded to half-maximal inhibition (IC50).
The same measure, in the same setting: as for `CCCCC/C=C\C/C=C\C/C=C\C=C\C(CCCC(=O)O)CCC(=O)NO` (centres undefined), the figure is 2.8 µM.
Same read-out and setting: as for `CCCCC/C=C\C/C=C\C\C=C/C=C/C(CCCC(=O)O)=N/N=C(/N)S`, the figure is 7.9 µM; as for `CCCCC/C=C\C/C=C\C\C=C/C=C/C(CCCC(=O)O)=N/NC(N)=O`, 7 µM; as for `CCCCC/C=C\C/C=C\C/C=C\C=C\C(CCCC(=O)O)CC(=O)NO` (centres undefined), 0.19 µM.
Compound `CCCCC/C=C\C/C=C\C/C=C\C=C\C(N)CCCC(=O)O` (centres undefined) gave an IC50 in experiment [1] of 25 µM.
In the case of `CCCCC/C=C\C/C=C\C/C=C\C=C\C1CCCC(=O)C1` (centres undefined), the inhibition in experiment [2] is 27%.
`CCCCC/C=C\C/C=C\C/C=C\C=C\C(CS)CCCC(=O)O` (centres undefined) registered an IC50 in experiment [1] of 11 µM. In other words, the double-digit micromolar range.
Still for that read-out and setting: as for `CCCCC/C=C\C/C=C\C/C=C\C/C=C\CCCC(=O)NO`, the figure is 2.2 µM.
Same read-out and setting: as for `CCCCC/C=C\C/C=C\C/C=C\C=C\C(CCCC(=O)O)OC(C)=O` (centres undefined), the figure is 68 µM; as for `CCCCC/C=C\C/C=C\C\C=C/C=C/C(CCCC(=O)O)=N/O`, 11 µM.
Still for that read-out and setting: the value for `CCCCC/C=C\C/C=C\C/C=C\C=C\C(CCCC(=O)O)C(=O)NO` (centres undefined) was 1.4 µM; that for `CCCCC/C=C\C/C=C\C/C=C\C=C\C(CCO)CCCC(=O)O` (centres undefined) was 22 µM; that for `CCCCC/C=C\C/C=C\C/C=C\C=C\C1CC(=O)CC(CC(=O)O)C1` (centres undefined) was 59 µM.
`CCCCC/C=C\C/C=C\C/C=C\C=C\C1CCCC(=O)N1` (centres undefined) registered an IC50 in experiment [1] of 10 µM.
`CCCCC/C=C\C/C=C\C/C=C\C=C\C(CO)CCCC(=O)O` (centres undefined): the concentration for half-maximal inhibition (IC50) in experiment [1] stood at 29 µM.
The compound `CCCCC/C=C\C/C=C\C/C=C\C=C\C(=O)CCCC(=O)O` [5-OXO-ETE] registered an IC50 in experiment [1] of 18 µM. Against the preceding compound, the IC50 is about 1.6-fold lower.
Same read-out and setting: the value for `CCCCC/C=C\C/C=C\C/C=C\C=C\C(CCCC(=O)O)NO` (centres undefined) was 21 µM; that for `CCCCC/C=C\C/C=C\C/C=C\C=C\C(CCS)CCCC(=O)O` (centres undefined) was 25 µM.
On the same count and under the same terms, the value for `CCCCC/C=C\C/C=C\C/C=C\C=C\C1CCCC(=O)O1` (centres undefined) was 27 µM.

The values are drawn from ChEMBL document CHEMBL1123778, “Synthesis and 5-lipoxygenase inhibitory activity of 5-hydroperoxy-6,8,11,14-eicosatetraenoic acid analogues” (J Med Chem, 1987).
